Results collected from several papers.
Each line is one published result; the experiments were not run side by side.
PBK: Lymphokine-activated killer T-cell-originated protein kinase (PBK, Homo sapiens, UniProt Q96KB5)
BRD7: Bromodomain-containing protein 7 (BRD7, Homo sapiens, UniProt Q9NPI1)
SIRT6: NAD-dependent protein deacylase sirtuin-6 (SIRT6, Homo sapiens, UniProt Q8N6T7)
TNNI3K: Serine/threonine-protein kinase TNNI3K (TNNI3K, Homo sapiens, UniProt Q59H18)
VRK1: Serine/threonine-protein kinase VRK1 (VRK1, Homo sapiens, UniProt Q99986)

| SMILES | target | observed | action | method | tested at | quantity | value |
| --- | --- | --- | --- | --- | --- | --- | --- |
| Cn1c2c(Cl)c(Cl)ccc2c2cn[nH]c(=O)c21 | PBK | thermal stability | – | DSF | 10 µM | ΔTm | -0.3 °C |
| NS(=O)(=O)c1ccc(Nc2nc(-c3ccc(F)cc3)c3ccccc3n2)cc1 | BRD7 | binding | – | competition with immobilised ligand | 1 µM | remaining binding | 76% |
| Nc1nonc1-n1cc(C(=O)N/N=C/c2ccc([N+](=O)[O-])cc2O)nn1 | SIRT6 | enzyme activity | inhibitor | fluorescence | 100 µM | remaining activity | 20.6% |
| NC(=O)c1ccc(C(=O)NOCc2ccc(C(F)(F)F)cc2)cc1 | SIRT6 | enzyme activity | inhibitor | fluorescence | 100 µM | inhibition | 87% |
| Nc1nonc1-n1cc(C(=O)N/N=C/c2ccccc2C(=O)O)nn1 | SIRT6 | enzyme activity | inhibitor | fluorescence | 100 µM | remaining activity | 84.2% |
| CC/C(=N\NC(=O)NCc1cccc(O)c1)c1ccc(O)c(C)c1O | ALK tyrosine kinase receptor (ALK, Homo sapiens, UniProt Q9UM73, G1269A) | enzyme activity | inhibitor | – | 0.1 µM | inhibition | 0.4% |
| NC(=O)c1ccc(C(=O)NOCc2ccccc2Cl)cc1 | SIRT6 | enzyme activity | inhibitor | fluorescence | 100 µM | inhibition | 78.2% |
| COc1cc(Cl)c(C(=O)N[C@@H](CN[C@H]2CC[C@@H](N)CC2)Cc2ccc(C#N)cc2)cc1-c1ccc(CN[C@H](C)c2ccc(C)cc2)o1 | [Pyruvate dehydrogenase (acetyl-transferring)] kinase isozyme 4, mitochondrial (PDK4, Homo sapiens, UniProt Q16654) | enzyme activity | inhibitor | – | 1 µM | remaining activity | 103% |
| NC(=O)c1ccc(C(=O)NOCc2cccc(F)c2)cc1 | SIRT6 | enzyme activity | inhibitor | fluorescence | 100 µM | inhibition | 74.1% |
| CN1CCC2(CC1)NC(=O)c1c(c3ccc(Cl)c(Cl)c3n1C)C2C#N (racemic) | PBK | thermal stability | – | DSF | 10 µM | ΔTm | -0.2 °C |
| Nc1nonc1-n1cc(C(=O)N/N=C/c2ccc(O)c(O)c2O)nn1 | SIRT6 | enzyme activity | inhibitor | fluorescence | 100 µM | remaining activity | 51.3% |
| Cc1ccc(C(=O)Nc2ccc(CN3CCN(C)CC3)c(C(F)(F)F)c2)cc1C#Cc1cnc2cccnn12 | TNNI3K | cell-free assay | – | – | 23.5 nM | remaining signal | 50% |
| CCN1CCC2(CC1)NC(=O)c1c(c3ccc(Cl)c(Cl)c3n1C)C2C#N (racemic) | VRK1 | thermal stability | – | DSF | 10 µM | ΔTm | -0.4 °C |
| C[S+]([O-])c1ccc(-c2nc(-c3ccncc3)c(-c3ccc(F)cc3)[nH]2)cc1 (stereo not shown) | BRD7 | thermal stability | – | DSF | 10 µM | ΔTm | 0.34 °C |
| Nc1nonc1-n1cc(C(=O)N/N=C/c2cccc(O)c2O)nn1 | SIRT6 | enzyme activity | inhibitor | fluorescence | 100 µM | remaining activity | 27.2% |
| CC1(C)NC(=O)c2[nH]c3c(Cl)c(Cl)ccc3c2C1C#N (stereo not shown) | VRK1 | thermal stability | – | DSF | 10 µM | ΔTm | 0.2 °C |

| SMILES | target | observed | action | method | tested at | quantity | value |
| --- | --- | --- | --- | --- | --- | --- | --- |
| Nc1nonc1-n1cc(C(=O)N/N=C/c2ccccc2)nn1 | SIRT6 | enzyme activity | inhibitor | fluorescence | 100 µM | remaining activity | 38.9% |
| NC(=O)c1ccc(C(=O)NOCc2cc(Cl)cc(Cl)c2)cc1 | SIRT6 | enzyme activity | inhibitor | fluorescence | 100 µM | inhibition | 88.2% |
| Nc1nonc1-n1cc(C(=O)N/N=C/c2ccccc2Cl)nn1 | SIRT6 | enzyme activity | inhibitor | fluorescence | 100 µM | remaining activity | 22.8% |
| Cn1c2c(c3ccc(Cl)c(Cl)c31)C(C#N)C1(CCCC1)NC2=O (stereo not shown) | PBK | thermal stability | – | DSF | 10 µM | ΔTm | 0 °C |
| NC(=O)c1ccc(C(=O)NOCc2ccc(Cl)cc2)cc1 | SIRT6 | enzyme activity | inhibitor | fluorescence | 100 µM | inhibition | 79.5% |
| Cn1c2c(c3ccc(Cl)c(Cl)c31)C(C#N)C(C)(C)NC2=O (stereo not shown) | VRK1 | thermal stability | – | DSF | 10 µM | ΔTm | 0.1 °C |
| CC(N)c1ccc(C(=O)NOCc2ccc(C(F)(F)F)cc2)cc1 (stereo not shown) | SIRT6 | enzyme activity | inhibitor | fluorescence | 100 µM | inhibition | 89.2% |
| Nc1nonc1-n1cc(C(=O)N/N=C/c2ccc(C(F)(F)F)cc2C(F)(F)F)nn1 | SIRT6 | enzyme activity | inhibitor | fluorescence | 100 µM | remaining activity | 32.5% |
| NC(=O)c1ccc(C(=O)NOCc2ccc3nccnc3c2)cc1 | SIRT6 | enzyme activity | inhibitor | fluorescence | 100 µM | inhibition | 61.4% |
| CCC1(CC)NC(=O)c2c(c3ccc(Cl)c(Cl)c3n2C)C1C#N (stereo not shown) | PBK | thermal stability | – | DSF | 10 µM | ΔTm | 0 °C |
| Nc1ncnc2occ(-c3ccc(NC(=O)Nc4cc(C(F)(F)F)ccc4F)cc3)c12 | TNNI3K | cell-free assay | – | – | 20 µM | remaining signal | 1.5% |
| Cn1c2c(c3ccc(Cl)c(Cl)c31)C(C#N)C1(CCOCC1)NC2=O (stereo not shown) | PBK | thermal stability | – | DSF | 10 µM | ΔTm | -0.4 °C |
| O=C(Nc1ccc(S(=O)(=O)N2CCC(Cl)CC2)cc1)c1ccc([N+](=O)[O-])o1 | Voltage-dependent L-type calcium channel subunit alpha-1C (Cacna1c, Rattus norvegicus, UniProt P22002) | cell-free assay | – | – | 10 µM | inhibition | 6% |
| COC(=O)c1ccc(O)c(/C=N/NC(=O)c2cn(-c3nonc3N)nn2)c1 | SIRT6 | enzyme activity | inhibitor | fluorescence | 100 µM | remaining activity | 99.6% |
| NS(=O)(=O)c1ccc(C(=O)NOCc2ccccc2)cc1 | SIRT6 | enzyme activity | inhibitor | fluorescence | 100 µM | inhibition | 47.4% |
